Data taken from ChEMBL document CHEMBL1687829, “Evaluation of hepatotoxicity with off-label oral-treatment doses of voriconazole for invasive fungal infections” (Antimicrob Agents Chemother, 2011).

Legend:
Homo sapiens [1] = assay: Hepatotoxicity in patients assessed as three times increase in upper limit of normal bilirubin level at 200 mg, po bid for 72 days; format: toxicity, organism-based; settings: in vivo, 1728 h
In short: (§1)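 Retrospective cohort at one hospital, 2006–2008. Patients received ≥7 days of oral voriconazole treatment for possible, probable or proven invasive fungal infection, with baseline and follow-up liver enzymes available; prophylaxis use was excluded. Groups were fixed 200 mg twice daily (n = 25) or weight-based 4 mg/kg twice daily after day 1 (n = 84). Read-out was number (%) of patients with a value >5× baseline or >3× ULN.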

Homo sapiens [2] = assay: Hepatotoxicity in patients assessed as three times increase in upper limit of normal bilirubin level at 297.3 mg, po bid for 76.1 days; format: toxicity, organism-based; settings: in vivo, 1826.4 h; in short: as §1
Homo sapiens [3] = assay: Hepatotoxicity in patients assessed as five times increase in baseline bilirubin level at 200 mg, po bid for 72 days; format: toxicity, organism-based; settings: in vivo, 1728 h; in short: as §1
Homo sapiens [4] = assay: Hepatotoxicity in patients assessed as five times increase in baseline bilirubin level at 297.3 mg, po bid for 76.1 days; format: toxicity, organism-based; settings: in vivo, 1826.4 h; in short: as §1
Homo sapiens [5] = assay: Hepatotoxicity in patient assessed as three times increase in upper limit of normal […] level at 200 mg, po bid for 72 days; format: toxicity, organism-based; settings: in vivo, 1728 h; in short: as §1
Homo sapiens [6] = assay: Hepatotoxicity in patient assessed as three times increase in upper limit of normal […] level at 297.3 mg, po bid for 76.1 days; format: toxicity, organism-based; settings: in vivo, 1826.4 h; in short: as §1
Homo sapiens [7] = assay: Hepatotoxicity in patient assessed as five times increase in baseline ALP level at 200 mg, po bid for 72 days; format: toxicity, organism-based; settings: in vivo, 1728 h; in short: as §1
Homo sapiens [8] = assay: Hepatotoxicity in patient assessed as five times increase in baseline […] level at 297.3 mg, po bid for 76.1 days; format: toxicity, organism-based; settings: in vivo, 1826.4 h; in short: as §1
Homo sapiens [9] = assay: Hepatotoxicity in patient assessed as three times increase in upper limit of normal AST level at 200 mg, po bid for 72 days; format: toxicity, organism-based; settings: in vivo, 1728 h; in short: as §1
Homo sapiens [10] = assay: Hepatotoxicity in patient assessed as three times increase in upper limit of normal AST level at 297.3 mg, po bid for 76.1 days; format: toxicity, organism-based; settings: in vivo, 1826.4 h; in short: as §1
Homo sapiens [11] = assay: Hepatotoxicity in patient assessed as five times increase in baseline AST level at 200 mg, po bid for 72 days; format: toxicity, organism-based; settings: in vivo, 1728 h; in short: as §1
Homo sapiens [12] = assay: Hepatotoxicity in patient assessed as five times increase in baseline AST level at 297.3 mg, po bid for 76.1 days; format: toxicity, organism-based; settings: in vivo, 1826.4 h; in short: as §1
Homo sapiens [13] = assay: Hepatotoxicity in patient assessed as three times increase in upper limit of normal ALT level at 200 mg, po bid for 72 days; format: toxicity, organism-based; settings: in vivo, 1728 h; in short: as §1
Homo sapiens [14] = assay: Hepatotoxicity in patient assessed as three times increase in upper limit of normal ALT level at 297.3 mg, po bid for 76.1 days; format: toxicity, organism-based; settings: in vivo, 1826.4 h; in short: as §1
Homo sapiens [15] = assay: Hepatotoxicity in patient assessed as five times increase in baseline ALT level at 200 mg, po bid for 72 days; format: toxicity, organism-based; settings: in vivo, 1728 h; in short: as §1
Homo sapiens [16] = assay: Hepatotoxicity in patient assessed as five times increase in baseline ALT level at 297.3 mg, po bid for 76.1 days; format: toxicity, organism-based; settings: in vivo, 1826.4 h; in short: as §1
Homo sapiens [17] = assay: Toxicity in patient assessed as visual disturbance at 200 mg, po bid for 72 days; format: organism-based; settings: in vivo, 1728 h
In short: (§2)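 Retrospective chart review of the same cohort: adults on ≥7 days of oral voriconazole treatment, either fixed 200 mg twice daily (n = 25) or weight-based dosing (n = 84). Visual disturbances were taken from the medical records as a secondary adverse-event endpoint and given as number (%) of patients per group.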

Homo sapiens [18] = assay: Toxicity in patient assessed as visual disturbance at 297.3 mg, po bid for 76.1 days; format: organism-based; settings: in vivo, 1826.4 h; in short: as §2
Homo sapiens [19] = assay: Toxicity in patients assessed as adverse event at 297.3 mg, po bid for 76.1 days; format: organism-based; settings: in vivo, 1826.4 h
In short: (§3)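 Same retrospective cohort (fixed 200 mg twice daily, n = 25, versus weight-based oral dosing, n = 84; ≥7 days of treatment). The outcome was voriconazole discontinuation that the practitioner attributed to an adverse drug event, taken from the medical records. Counts and % per group were compared between groups.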

Homo sapiens [20] = assay: Toxicity in patients assessed as adverse event at 200 mg, po bid for 72 days; format: organism-based; settings: in vivo, 1728 h; in short: as §3

C[C@@H](c1ncncc1F)[C@](O)(Cn1cncn1)c1ccc(F)cc1F [VORICONAZOLE]
Activity (Homo sapiens [1]): 16%
Activity (Homo sapiens [2]): 6%
Activity (Homo sapiens [3]): 12%
Activity (Homo sapiens [4]): 3.6%
Activity (Homo sapiens [5]): 32%
Activity (Homo sapiens [6]): 11.9%
Activity (Homo sapiens [7]): 4%
Activity (Homo sapiens [8]): 3.6%
Activity (Homo sapiens [9]): 16%
Activity (Homo sapiens [10]): 20.2%
Activity (Homo sapiens [11]): 12%
Activity (Homo sapiens [12]): 15.5%
Activity (Homo sapiens [13]): 12%
Activity (Homo sapiens [14]): 15.5%
Activity (Homo sapiens [15]): 24%
Activity (Homo sapiens [16]): 13.1%
Activity (Homo sapiens [17]): 4%
Activity (Homo sapiens [18]): 3.6%
Activity (Homo sapiens [19]): 16.9%
Activity (Homo sapiens [20]): 0%
